According to ChEMBL document CHEMBL1124824, “Synthesis and biological activity of atrial natriuretic factor analogues: effect of modifications to the disulfide bridge” (J Med Chem, 1990):
Starred links: 1 amine or outer side, 2 acyl side, 3 side chain; linkers in the order of their positions; H or OH if unused. Positions of bridges follow the written chain, without caps; N, C: chain ends. Non-standard residues stand in square brackets, D forms with d. Residues, ends and D or L forms follow the SMILES beside them. Asu = N[C@@H](CCCCCC(=O)O)C(=O)O; Pen = CC(C)(S)[C@H](N)C(=O)O; hCys = N[C@@H](CCS)C(=O)O; X2 = O=C(CCC[*:2])[*:1]; X1 = O=C(CC[*:2])[*:1]

How the values were obtained:
[1] = organism: Rattus norvegicus; experiment: Compound was tested for the K+ excretion for treated over control animals; type: functional
Outline: (§1)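 Male Sprague-Dawley rats (300-325 g) under halothane/lidocaine had femoral artery, femoral vein and bladder cannulated. After at least 1 h of recovery in restraint, they received Ringer's (1.2 mL/h), with 10-min urine collections over a 30-min control period. Infusion of 0.5 μg/kg per min for 30 min and a 30-min Ringer's recovery followed. Na+, K+ and Cl- were measured with an electrolyte analyzer, reported as treated minus control μmol/sample. Volume ratio is treated/control over three consecutive 10-min samples, six animals.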

[2] = organism: Rattus norvegicus; experiment: Compound was tested for the Na+ excretion for treated over control animals; type: functional; outline: as §1
[3] = test system: Rattus norvegicus; experiment: Compound was tested for diuretic activity and the ratio of urine volume for treated over control animals was reported after infused at a dose of 0.5 ug/kg.; type: functional; outline: as §1
[4] = organism: Rattus norvegicus; experiment: Compound was tested for antihypertensive activity in DOCA nephrectomized rats.; type: functional
Outline: (§2)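 Rats were anesthetized with halothane after skin infiltration with 2% lidocaine, and the femoral artery and vein were cannulated. After recovery, arterial pressure was recorded. A saline control period was followed by i.v. infusion in 30-min steps at 0.1, 0.2, 0.5 and 1.0 μg/kg per min (70 μL/kg per min). Hydralazine (100 μg/kg per min) was given for standardization. ED50 is in nmol/kg per min, from six animals.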

[5] = organism: Rattus norvegicus; experiment: Compound was tested for the Cl- excretion for treated over control animals; type: functional; outline: as §1
[6] = organism: Rattus norvegicus; experiment: Compound was tested for antihypertensive activity in 5/6 nephrectomized rats.; type: functional; outline: as §2
[7] = organism: Rattus norvegicus; experiment: Compound was tested for the K+ excretion for treated over control animals.; type: functional; outline: as §1
[8] = organism: Rattus norvegicus; experiment: Compound was tested for the Na+ excretion for treated over control animals.; type: functional; outline: as §1
[9] = organism: Rattus norvegicus; experiment: Compound was tested for the Cl- excretion for treated over control animals.; type: functional; outline: as §1
[10] = target: T1, Atrial natriuretic peptide receptor 2 (Bos taurus, UniProt P46197); experiment: Binding affinity was determined based on the displacement of [125]r-ANF (99-126) from binding sites on bovine adrenal zona glomerulosa cell membranes (Atrionatriuretic peptide receptor B)
T1 sequence (P46197 whole entry): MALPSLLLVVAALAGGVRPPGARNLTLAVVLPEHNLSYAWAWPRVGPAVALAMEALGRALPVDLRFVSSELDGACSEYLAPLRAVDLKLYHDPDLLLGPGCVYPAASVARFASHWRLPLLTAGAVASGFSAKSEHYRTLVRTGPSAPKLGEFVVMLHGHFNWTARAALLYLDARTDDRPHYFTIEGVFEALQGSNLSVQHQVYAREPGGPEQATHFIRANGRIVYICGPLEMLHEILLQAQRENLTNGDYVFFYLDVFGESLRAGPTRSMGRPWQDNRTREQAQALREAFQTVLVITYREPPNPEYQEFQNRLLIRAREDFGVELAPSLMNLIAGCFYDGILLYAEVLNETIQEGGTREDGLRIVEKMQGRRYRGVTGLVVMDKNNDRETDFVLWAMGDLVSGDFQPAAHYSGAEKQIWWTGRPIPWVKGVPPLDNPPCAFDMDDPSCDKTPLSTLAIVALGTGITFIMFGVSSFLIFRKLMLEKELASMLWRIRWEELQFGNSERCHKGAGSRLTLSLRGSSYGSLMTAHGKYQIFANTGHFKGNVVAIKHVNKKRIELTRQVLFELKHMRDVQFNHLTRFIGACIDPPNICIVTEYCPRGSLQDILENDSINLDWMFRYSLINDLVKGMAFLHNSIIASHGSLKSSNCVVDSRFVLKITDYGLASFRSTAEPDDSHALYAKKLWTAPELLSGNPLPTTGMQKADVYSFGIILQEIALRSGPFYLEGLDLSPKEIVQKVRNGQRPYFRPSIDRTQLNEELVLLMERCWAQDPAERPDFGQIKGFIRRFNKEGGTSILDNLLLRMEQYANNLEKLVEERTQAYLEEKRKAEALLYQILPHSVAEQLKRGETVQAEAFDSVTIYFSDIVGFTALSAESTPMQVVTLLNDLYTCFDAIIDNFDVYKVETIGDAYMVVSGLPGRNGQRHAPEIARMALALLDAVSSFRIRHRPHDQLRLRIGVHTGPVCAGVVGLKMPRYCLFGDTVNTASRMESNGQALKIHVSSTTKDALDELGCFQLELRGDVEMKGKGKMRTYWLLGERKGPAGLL

[11] = organism: Oryctolagus cuniculus; experiment: Compound was tested for the inhibition of the stimulated contractions of the superfused rabbit thoracic aortic rings.; type: functional, Aorta
Outline: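 Rabbit thoracic aorta rings (4 mm) were held isometrically at 10-g resting tension, superfused and precontracted with phenylephrine. Test peptide was added to the superfusate above the tissue in successively higher doses after each recovery. Doses were based on peptide content. EC50 came from the dose-response curve, mean of three determinations ± SEM.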

[12] = target: T2, Atrial natriuretic peptide receptor 3 (Mus musculus, UniProt P70180); experiment: Binding affinity was determined based on the displacement of [125]r-ANF (99-126) from binding sites on mouse fibroblasts (NIH 3T3) cells (Atrionatriuretic peptide receptor C).
T2 sequence (P70180 whole entry): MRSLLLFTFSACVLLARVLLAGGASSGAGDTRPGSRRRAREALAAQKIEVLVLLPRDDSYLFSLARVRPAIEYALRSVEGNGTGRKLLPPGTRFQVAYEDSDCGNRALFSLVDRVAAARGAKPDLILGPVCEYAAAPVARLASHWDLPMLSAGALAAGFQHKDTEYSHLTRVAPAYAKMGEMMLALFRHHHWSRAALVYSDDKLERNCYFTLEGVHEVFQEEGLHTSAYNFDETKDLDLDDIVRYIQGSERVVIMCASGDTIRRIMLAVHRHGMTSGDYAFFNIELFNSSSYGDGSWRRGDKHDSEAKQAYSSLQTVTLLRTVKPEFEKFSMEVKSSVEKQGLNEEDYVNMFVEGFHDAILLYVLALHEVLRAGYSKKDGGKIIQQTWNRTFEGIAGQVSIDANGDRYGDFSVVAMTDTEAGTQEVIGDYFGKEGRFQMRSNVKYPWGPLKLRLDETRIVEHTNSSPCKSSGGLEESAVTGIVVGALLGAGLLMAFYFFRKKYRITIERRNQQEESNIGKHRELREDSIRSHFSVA

Row | Compound | Electrolyte excretion [1] [uM sample-1] | Electrolyte excretion [2] [uM sample-1] | Ratio [3] | ED50 [4] [nM/min/kg] | Electrolyte excretion [5] [umol/sample] | ED50 [6] [nM/min/kg] | Electrolyte excretion [7] [uM sample-1] | Electrolyte excretion [8] [uM sample-1] | Electrolyte excretion [9] [uM sample-1] | IC50 [10] [nM] | EC50 [11] [M 50ul-1] | IC50 [12] [nM]
1 | CC[C@H](C)[C@@H]1NC(=O)[C@H](CCCN=C(N)N)NC(=O)[C@H](CC(=O)O)NC(=O)[C@H]([C@@H](C)CC)NC(=O)[C@H](CCCN=C(N)N)NC(=O)CNC(=O)CNC(=O)[C@H](Cc2ccccc2)NC(=O)[C@@H](NC(=O)[C@H](CO)NC(=O)[C@H](CO)NC(=O)[C@H](CCCN=C(N)N)NC(=O)[C@H](CC(C)C)NC(=O)[C@@H](N)CO)CSSC[C@@H](C(=O)N[C@@H](CC(N)=O)C(=O)N[C@@H](CO)C(=O)N[C@@H](Cc2ccccc2)C(=O)N[C@@H](CCCN=C(N)N)C(=O)N[C@@H](Cc2ccc(O)cc2)C(=O)O)NC(=O)CNC(=O)[C@H](CC(C)C)NC(=O)CNC(=O)[C@H](CO)NC(=O)[C@H](CCC(N)=O)NC(=O)[C@H](C)NC(=O)CNC1=O | 16.2 | 57.4 | 3.1 | 0.1 | 72.4 | 0.14 | – | – | – | – | – | –
2 | CC[C@H](C)[C@@H]1NC(=O)[C@H](CCCN=C(N)N)NC(=O)[C@H](CC(=O)O)NC(=O)[C@H]([C@@H](C)CC)NC(=O)[C@H](CCCN=C(N)N)NC(=O)CNC(=O)CNC(=O)[C@H](Cc2ccccc2)NC(=O)CCC=CC[C@@H](C(=O)N[C@@H](CC(N)=O)C(=O)N[C@@H](CO)C(=O)N[C@@H](Cc2ccccc2)C(=O)N[C@@H](CCCN=C(N)N)C(=O)N[C@@H](Cc2ccc(O)cc2)C(=O)O)NC(=O)CNC(=O)[C@H](CC(C)C)NC(=O)CNC(=O)[C@H](CO)NC(=O)[C@H](CCC(N)=O)NC(=O)[C@H](C)NC(=O)CNC1=O | – | – | 2.5 | – | 7.3 | 1.2 | 3.2 | 0.4 | – | – | – | –
3 | CC[C@H](C)[C@@H]1NC(=O)[C@H](CCCN=C(N)N)NC(=O)[C@H](CC(=O)O)NC(=O)[C@H]([C@@H](C)CC)NC(=O)[C@H](CCCN=C(N)N)NC(=O)CNC(=O)CNC(=O)[C@H](Cc2ccccc2)NC(=O)CCCSC[C@@H](C(=O)N[C@@H](CC(N)=O)C(=O)N[C@@H](CO)C(=O)N[C@@H](Cc2ccccc2)C(=O)N[C@@H](CCCN=C(N)N)C(=O)N[C@@H](Cc2ccc(O)cc2)C(=O)O)NC(=O)CNC(=O)[C@H](CC(C)C)NC(=O)CNC(=O)[C@H](CO)NC(=O)[C@H](CCC(N)=O)NC(=O)[C@H](C)NC(=O)CNC1=O (FGGRIDRIGAQSGLGCNSFRY-OH; linker N-16 via X2) | 10.2 | 34 | 2.8 | 0.72 | 41.1 | 1.1 | – | – | – | – | – | –
4 | CC[C@H](C)[C@@H]1NC(=O)[C@H](CCCN=C(N)N)NC(=O)[C@H](CC(=O)O)NC(=O)[C@H]([C@@H](C)CC)NC(=O)[C@H](CCCN=C(N)N)NC(=O)CNC(=O)CNC(=O)[C@H](Cc2ccccc2)NC(=O)CCCCC[C@@H](C(=O)N[C@@H](CC(N)=O)C(=O)N[C@@H](CO)C(=O)N[C@@H](Cc2ccccc2)C(=O)N[C@@H](CCCN=C(N)N)C(=O)N[C@@H](Cc2ccc(O)cc2)C(=O)O)NC(=O)CNC(=O)[C@H](CC(C)C)NC(=O)CNC(=O)[C@H](CO)NC(=O)[C@H](CCC(N)=O)NC(=O)[C@H](C)NC(=O)CNC1=O (FGGRIDRIGAQSGLG[Asu]NSFRY-OH; lactam N-16) | – | – | 2.1 | – | – | 5.7 | 0 | 4.8 | 10 | – | – | –
5 | CC[C@H](C)[C@@H]1NC(=O)[C@H](CCCN=C(N)N)NC(=O)[C@H](CC(=O)O)NC(=O)[C@H]([C@@H](C)CC)NC(=O)[C@H](CCCN=C(N)N)NC(=O)CNC(=O)CNC(=O)[C@H](Cc2ccccc2)NC(=O)CCCSC(C)(C)[C@@H](C(=O)N[C@@H](CC(N)=O)C(=O)N[C@@H](CO)C(=O)N[C@@H](Cc2ccccc2)C(=O)N[C@@H](CCCN=C(N)N)C(=O)N[C@@H](Cc2ccc(O)cc2)C(=O)O)NC(=O)CNC(=O)[C@H](CC(C)C)NC(=O)CNC(=O)[C@H](CO)NC(=O)[C@H](CCC(N)=O)NC(=O)[C@H](C)NC(=O)CNC1=O (FGGRIDRIGAQSGLG[Pen]NSFRY-OH; linker N-16 via X2) | 24.8 | 17.9 | 3 | 0.14 | 39.6 | 0.11 | – | – | – | – | – | –
6 | CC[C@H](C)[C@@H]1NC(=O)[C@H](CCCN=C(N)N)NC(=O)[C@H](CC(=O)O)NC(=O)[C@H]([C@@H](C)CC)NC(=O)[C@H](CCCN=C(N)N)NC(=O)CNC(=O)CNC(=O)[C@H](Cc2ccccc2)NC(=O)CCSCC[C@@H](C(=O)N[C@@H](CC(N)=O)C(=O)N[C@@H](CO)C(=O)N[C@@H](Cc2ccccc2)C(=O)N[C@@H](CCCN=C(N)N)C(=O)N[C@@H](Cc2ccc(O)cc2)C(=O)O)NC(=O)CNC(=O)[C@H](CC(C)C)NC(=O)CNC(=O)[C@H](CO)NC(=O)[C@H](CCC(N)=O)NC(=O)[C@H](C)NC(=O)CNC1=O (FGGRIDRIGAQSGLG[hCys]NSFRY-OH; linker N-16 via X1) | 3.5 | 7.2 | 1.7 | 0.83 | 15.9 | 1.2 | – | – | – | – | – | –
7 | CC[C@H](C)[C@@H]1NC(=O)[C@H](CCCN=C(N)N)NC(=O)[C@H](CC(=O)O)NC(=O)[C@H]([C@@H](C)CC)NC(=O)[C@H](CCCN=C(N)N)NC(=O)CNC(=O)CNC(=O)[C@H](Cc2ccccc2)NC(=O)[C@@H](N)CSSC[C@@H](C(=O)N[C@@H](CC(N)=O)C(=O)N[C@@H](CO)C(=O)N[C@@H](Cc2ccccc2)C(=O)N[C@@H](CCCN=C(N)N)C(=O)N[C@@H](Cc2ccc(O)cc2)C(=O)O)NC(=O)CNC(=O)[C@H](CC(C)C)NC(=O)CNC(=O)[C@H](CO)NC(=O)[C@H](CCC(N)=O)NC(=O)[C@H](C)NC(=O)CNC1=O (H-CFGGRIDRIGAQSGLGCNSFRY-OH; disulfide 1-17) | 12.9 | 15.9 | – | 0.1 | 28.5 | – | – | – | – | 3.6 | 3.1e-10 | 0.5
